Measurements reported in PMC2899701 (Lipids, 2009).
≈ marks a conversion by molar mass, not a printed value. Read-outs that look alike come from different tables or passages of the source.

Legend:
[1] = test system: L. donovani promastigotes; format: cell-based, Leishmania donovani (MHOM/ET67/L82 strain); settings: for Therapeutic index IC50/EC50: IC50 murine macrophages / EC50 L. donovani promastigotes; for EC50: 48 h, read-out: L. donovani promastigotes EC50; for L. donovani promastigotes EC50: 48 h incubation, fatty acids in DMSO 0.6 to 25 μg/ml; for Effectiveness towards L. donovani (in words): promastigotes
Procedure, shortened: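 L. donovani MHOM/ET67/L82 promastigotes propagated in defined medium 199 with 10% heat-inactivated FCS, penicillin (50 U/ml) and streptomycin (50 µg/ml). Cultures given test fatty acids in DMSO over 0.6 to 25 µg/ml for 48 h. Cell population counted by Coulter counter; IC50/EC50 derived from the concentration series.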

[2] = test system: Murine macrophages (RAW 264.7); assay: Toxicity to murine macrophages; format: cell-based; settings: for IC50: RAW264.7, 48 h, read-out: Murine macrophages IC50; for Murine macrophages IC50: RAW 264.7, 48 h incubation, alamarBlue
Procedure, shortened: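 RAW 264.7 murine macrophages grown at 37 °C in RPMI 1640 with 10% FCS, penicillin (50 U/ml) and streptomycin (50 µg/ml). Cells exposed 48 h to a range of test compound concentrations (0.3 to 100 µg/ml, DMSO vehicle). Viability read with alamarBlue dye per manufacturer's protocol; IC50 derived from concentration series.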

[3] = molecular target: leishmania DNA topoisomerase IB (LdTopIB) (Leishmania donovani, UniProt A0A3Q8IHS4+Q8WQM6); assay: DNA relaxation assay with recombinant LdTopIB; format: biochemical; settings: concentrations as high as 1mM (gel not shown)
[4] = test system: L. donovani promastigotes; settings: cited from earlier work
[5] = test system: L. donovani promastigotes; settings: at levels of 100 μg/mL; cited from earlier work

Structure (SMILES): CCCCCCCCCCC#CCCCCC(=O)O [Compound 1a, 6-Heptadecynoic acid]
- Therapeutic index IC50/EC50 [1]: 0.85
- EC50 ([1]; Leishmania donovani): 6.67 ± 1.42 µg/mL (≈ 25 µM)
- IC50 ([2]; Mus musculus): 5.66 ± 0.92 µg/mL (≈ 21.2 µM)

Structure (SMILES): CCCCCCCCCCCCCC#CCCCCC(=O)O [Compound 1b, 6-Icosynoic acid]
- Therapeutic index IC50/EC50 [1]: 4.82
- EC50 ([1]; Leishmania donovani): 1.11 ± 0.28 µg/mL (≈ 3.6 µM)
- IC50 ([2]; Mus musculus): 5.35 ± 2.14 µg/mL (≈ 17.3 µM)

Structure (SMILES): CCCCCCCCCC/C=C\CCCCC(=O)O [Compound 6a, (6Z)-Heptadecenoic acid]
- L. donovani promastigotes EC50 [1]: > 25 µg/mL
- Murine macrophages IC50 [2]: 11.86 ± 1.63 µg/mL

Structure (SMILES): CCCCCCCCCCCCC/C=C\CCCCC(=O)O [Compound 6b, (6Z)-Icosenoic acid]
- L. donovani promastigotes EC50 [1]: 5.67 ± 1.07 µg/mL
- L. donovani promastigotes EC50 ([1]; listed as (6Z)-icosenoic acid): 5 to 6 µg/mL
- Therapeutic index IC50/EC50 [1]: 4.97
- Murine macrophages IC50 [2]: 28.20 ± 7.54 µg/mL

Structure (SMILES): CCCCCCCCCCCCCCCCC(=O)O [Heptadecanoic (17:0), n-heptadecanoic acid]
- Inhibition of the LdTOPIB enzyme (in words) [3]: did not inhibit the enzyme
- L. donovani promastigotes EC50 [1]: > 25 µg/mL
- Effectiveness towards L. donovani (in words) [1]: not effective
- Murine macrophages IC50 [2]: 14.18 ± 7.48 µg/mL

Structure (SMILES): CCCCCCCCCCCCCCCCCCCC(=O)O [Icosanoic (20:0), n-icosanoic acid]
- Inhibition of the LdTOPIB enzyme (in words) [3]: did not inhibit the enzyme
- L. donovani promastigotes EC50 [1]: > 25 µg/mL
- Effectiveness towards L. donovani (in words) [1]: not effective
- Murine macrophages IC50 [2]: 21.93 ± 2.61 µg/mL

Structure (SMILES): CCCCCCCCCCCCCCCCOP(=O)([O-])OCC[N+](C)(C)C [miltefosine]
- IC50 ([1]; Leishmania donovani, read-out: IC50 against L. donovani): 790 nM
- EC50 ([2]; Mus musculus, RAW264.7, read-out: EC50 against murine macrophages): 1950 nM

Structure (SMILES): CCCCCCCCCC(=O)O [n-Decanoic acid]
- MIC against L. donovani promastigotes [4]: 1390 µM (≈ 239 µg/mL)
- Inhibition of the motility of L. donovani promastigotes (in words) [5]: inhibited the motility

Structure (SMILES): CCCCCCCCCCCC(=O)O [n-dodecanoic, n-dodecanoic acid]
- Inhibition of the motility of L. donovani promastigotes (in words) [5]: inhibited the motility

Structure (SMILES): CCCCCCCCCCCCCCCC(=O)O [n-hexadecanoic acids, n-hexadecanoic acid]
- Inhibition of the motility of L. donovani promastigotes (in words) [5]: inhibited the motility

Structure (SMILES): CCCCCCCCCCCCCCCCCC(=O)O [octadecanoic acid]
- MIC against L. donovani promastigotes [4]: 180 µM (≈ 51.2 µg/mL)

Structure (SMILES): CCCCCCCC/C=C\CCCCCCCC(=O)O [oleic acid]
- MIC against L. donovani promastigotes [4]: 90 µM (≈ 25.4 µg/mL)
- Inhibition of the motility of L. donovani promastigotes (in words) [5]: had no effect
